Type in all cases: functional
For assay [1], the system named is Mus musculus. The assay is described as follows: Compound was evaluated for anticancer activity against Sarcoma180 tumor bearing mice by measuring average weight (dose 2.5 mg/kg daily). An outline of the steps:
(§1)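 Sarcoma 180 ascites-bearing CDF1 mice (~10^6 cells ip) dosed ip daily for 6 consecutive days starting 24 h after implantation, drug suspended with 20% aqueous Tween 80 in isotonic saline. Mice weighed during the experiment; percent body weight change from onset to end of therapy recorded as the toxicity index, average per group; 5–15 mice per value.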

For assay [2], the system named is Mus musculus. In words: Compound was evaluated for anticancer activity against Sarcoma180 tumor bearing mice by measuring T/C X 100 (dose 2.5 mg/kg daily). An outline of the steps: (§2)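 CDF1 mice given ~10^6 Sarcoma 180 ascites cells ip (from 7-day donor ascites, saline-diluted); compound as fine suspension in a few drops 20% aqueous Tween 80 made up in isotonic saline, 0.5 mL ip once daily for 6 days from 24 h post-implant. Survival time of treated vs vehicle-injected controls expressed as T/C × 100; 5–15 mice per value.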

Assay [3] concerns Mus musculus. In words: Compound was evaluated for anticancer activity against Sarcoma180 tumor bearing mice by measuring average weight (dose 10 mg/kg daily). The method in brief:
as §1

In assay [4] the test system is Mus musculus. The assay is described as follows: Compound was evaluated for anticancer activity against Sarcoma180 tumor bearing mice by measuring T/C X 100 (dose 10 mg/kg daily). An outline of the steps:
as §2

For assay [5], the system named is Mus musculus. The assay is described as follows: Compound was evaluated for anticancer activity against Sarcoma180 tumor bearing mice by measuring T/C X 100 (dose 5 mg/kg daily). The method in brief:
as §2

For assay [6], the system named is Mus musculus. In words: Compound was evaluated for anticancer activity against Sarcoma180 tumor bearing mice by measuring average weight (dose 5 mg/kg daily). The method in brief: as §1
Assay [7] relates to Mus musculus. The assay is described as follows: Compound was evaluated for anticancer activity against Sarcoma180 tumor bearing mice by measuring T/C X 100 (dose 15 mg/kg daily). An outline of the steps: as §2
Assay [8] has as its system Mus musculus. In words: Compound was evaluated for anticancer activity against Sarcoma180 tumor bearing mice by measuring T/C X 100 (dose 7.5 mg/kg daily). The method in brief: as §2
For assay [9], the system named is Mus musculus. In words: Compound was evaluated for anticancer activity against Sarcoma180 tumor bearing mice by measuring average weight (dose 7.5 mg/kg daily). The method in brief: as §1
Assay [10] relates to Mus musculus. The assay is described as follows: Compound was evaluated for anticancer activity against Sarcoma180 tumor bearing mice by measuring average weight (dose 15 mg/kg daily). An outline of the steps: as §1
For assay [11], the system named is Mus musculus. In words: Compound was evaluated for anticancer activity against Sarcoma180 tumor bearing mice by measuring average weight (dose 3.25 mg/kg daily). The method in brief: as §1
In assay [12] the test system is Mus musculus. In words: Compound was evaluated for anticancer activity against Sarcoma180 tumor bearing mice by measuring T/C X 100 (dose 3.25 mg/kg daily). An outline of the steps: as §2

Our source for the Average weight and T/C values is ChEMBL document CHEMBL1122676, “2,3-Dimethyl-1,4-naphthoquinone derivatives as bioreductive alkylating agents with cross-linking potential” (1984).

In the case of `CS(=O)(=O)OCC1=C(COS(C)(=O)=O)C(=O)c2ccccc2C1=O`, the Average weight in the assay with Mus musculus [1] is reported as 18.4%; with Mus musculus [3] it was -2%; with Mus musculus [6] it was 5.9%. For the same molecule, the T/C is recorded as 114 in the assay with Mus musculus [2], 232 with Mus musculus [4] and 204 with Mus musculus [5].
On to `CNC(=O)OCC1=C(COC(=O)NC)C(=O)c2ccccc2C1=O`, for which the Average weight in the assay with Mus musculus [1] is reported as 3.8%; in the assay on Mus musculus [3] it was -10%; in the assay on Mus musculus [6], -7.6%. For the same molecule, the T/C is 266 in the assay on Mus musculus [2], 200 in the assay with Mus musculus [4] and 177 in the assay with Mus musculus [5].
As for `CC1=C(C)C(=O)c2ccccc2C1=O`, the T/C in the assay with Mus musculus [7] is 103; in the assay on Mus musculus [8] it was 78; in the assay with Mus musculus [12], 104. In addition, the Average weight in the assay with Mus musculus [9] stood at 1.3%; with Mus musculus [10], 0.5%; in the assay with Mus musculus [11] it was 1.4%.
For `O=C1C(CBr)=C(CBr)C(=O)c2ccccc21`, the T/C with Mus musculus [7] amounted to 140; in the assay on Mus musculus [8] it was 130; in the assay on Mus musculus [12], 165. For the same molecule, the Average weight in the assay on Mus musculus [9] is listed as -14.3%; in the assay on Mus musculus [10], -14.1%; in the assay with Mus musculus [11], -8.8%.
As to `O=C(NCCCl)OCC1=C(COC(=O)NCCCl)C(=O)c2ccccc2C1=O`, the Average weight with Mus musculus [1] is reported as 0%; in the assay on Mus musculus [3], -7.8%; in the assay with Mus musculus [6], -4.3%. In addition, the values for the T/C in the assay on Mus musculus [2], in the assay with Mus musculus [4] and in the assay on Mus musculus [5] were 230, 189 and 209, respectively.
As for `O=C1C(CO)=C(CO)C(=O)c2ccccc21`, the results for the T/C in the assay with Mus musculus [7], in the assay with Mus musculus [8] and with Mus musculus [12] were 37, 51 and 55, respectively. For the same molecule, the Average weight in the assay on Mus musculus [9] is on record as -14.3%; with Mus musculus [10], -9.9%; in the assay with Mus musculus [11], 10.8%.
For `O=C1C(CCl)=C(CCl)C(=O)c2ccccc21`, the T/C is 122 in the assay on Mus musculus [7], 158 with Mus musculus [8] and 100 with Mus musculus [12]. Besides, the Average weight in the assay on Mus musculus [9] is recorded as -10.3%; in the assay with Mus musculus [10] it was -15.6%; in the assay on Mus musculus [11] it was -15.1%.
As to `Cc1ccc(S(=O)(=O)OCC2=C(COS(=O)(=O)c3ccc(C)cc3)C(=O)c3ccccc3C2=O)cc1`, the figures for the Average weight with Mus musculus [1], with Mus musculus [3] and in the assay with Mus musculus [6] were 22.3%, 13.8% and 21%, respectively. Besides, the T/C was 130 with Mus musculus [2], 126 in the assay on Mus musculus [4] and 138 in the assay on Mus musculus [5].
